According to ChEMBL document CHEMBL4138133, “2,3-Dihydro-3β-methoxy Withaferin-A Protects Normal Cells against Stress: Molecular Evidence of Its Potent Cytoprotective Activity” (J Nat Prod, 2017):
The source made the active and inactive calls. The calls are words filed in the database; no cut-off is given here.

Legend:
TIG-3 [1] = test: Induction of oxidative stress in human TIG3 cells assessed as increase in p53 expression level at 0.6 uM by immunoblot analysis; assay type: cell-based; settings: tig-3, 0.6 µM
How it was run: (§1)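 TIG-3 cells treated with compound, lysed in NP40 buffer (centrifuged 20 min, 4 °C); 10−20 μg protein immunoblotted for indicated proteins; band quantitation from three independent experiments, Student's t or Mann−Whitney test.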

WI-38 [2] = test: Cytotoxicity against human WI38 cells assessed as reduction in cell viability at 1 to 10 uM after 72 hrs; assay type: cell-based; settings: wi-38, 72 h
How it was run: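 Normal fibroblasts in DMEM/10% FBS at 37 °C given 0.15 to 50 μM compound for 48 or 72 h; viability determined; triplicate, mean ± SEM.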

TIG-3 [3] = test: Effect on mortalin expression level in human TIG3 cells at 0.3 to 3 uM by immuno fluorescence analysis; assay type: ADME, cell-based; settings: tig-3, 3 µM
How it was run: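 Methanol-fixed (chilled absolute methanol) TIG-3 fibroblasts treated with Wi-A or 3βmWi-A; immunofluorescence staining with antibodies, imaged by epifluorescence microscopy; signal quantitated from three independent experiments.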

[4] = molecular target: RAC-alpha serine/threonine-protein kinase (Homo sapiens) (UniProt P31749); test: Induction of Akt phosphorylation at Ser473 residues in H2O2 treated human TIG3 cells at 0.6 uM pretreated with H2O2 for 2 hrs followed by compound addition by immunoblot analysis
Chain of RAC-alpha serine/threonine-protein kinase (Homo sapiens) (P31749 whole entry): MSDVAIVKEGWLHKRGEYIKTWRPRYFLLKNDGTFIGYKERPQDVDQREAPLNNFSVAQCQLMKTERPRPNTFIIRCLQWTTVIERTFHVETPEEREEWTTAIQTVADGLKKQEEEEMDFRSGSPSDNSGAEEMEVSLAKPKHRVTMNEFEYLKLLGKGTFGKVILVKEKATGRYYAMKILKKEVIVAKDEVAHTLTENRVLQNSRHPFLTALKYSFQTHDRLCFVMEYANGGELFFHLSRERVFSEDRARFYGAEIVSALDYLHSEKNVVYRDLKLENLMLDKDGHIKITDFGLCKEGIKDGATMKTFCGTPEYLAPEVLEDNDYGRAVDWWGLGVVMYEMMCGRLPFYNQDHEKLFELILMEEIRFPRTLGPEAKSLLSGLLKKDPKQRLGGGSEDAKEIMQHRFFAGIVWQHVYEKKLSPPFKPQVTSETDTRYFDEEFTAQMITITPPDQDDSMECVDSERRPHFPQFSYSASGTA
How it was run: (§2)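 TIG-3 cells stressed with H2O2 (500 μM, 2 h), then recovered in medium containing 0.3 or 0.6 μM compound. Lysed in NP40 buffer; 10−20 μg protein immunoblotted for pAkt Ser473, p-p38 Thr180/Tyr182, p-p44/42 Thr202/Tyr204, β-catenin, survivin, Bcl-2 or full-length PARP-1. Triplicate experiments.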

[5] = molecular target: Mitogen-activated protein kinase 1 (Homo sapiens) (UniProt P28482); test: Induction of ERK2 phosphorylation at Tyr204 residues in UV-irradiated human TIG3 cells using 50 mJ/cm2 of UV radiations followed by compound addition by immuno fluorescence staining based analysis
Chain of Mitogen-activated protein kinase 1 (Homo sapiens) (P28482 whole entry): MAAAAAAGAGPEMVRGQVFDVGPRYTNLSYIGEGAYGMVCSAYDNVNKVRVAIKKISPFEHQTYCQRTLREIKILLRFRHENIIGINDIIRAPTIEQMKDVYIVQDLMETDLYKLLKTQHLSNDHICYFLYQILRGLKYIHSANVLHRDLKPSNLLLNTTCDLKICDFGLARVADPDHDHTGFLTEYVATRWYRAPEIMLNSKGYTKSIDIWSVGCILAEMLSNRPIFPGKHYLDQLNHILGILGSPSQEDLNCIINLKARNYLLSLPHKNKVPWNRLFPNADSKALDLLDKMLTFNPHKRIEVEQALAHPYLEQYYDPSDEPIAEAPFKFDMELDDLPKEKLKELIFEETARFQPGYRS
How it was run: (§3)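 TIG-3 fibroblasts (DMEM, 10% FBS, 37 °C) stressed with H2O2 (500 μM, 2 h) or UV (50 mJ/cm2), then recovered in compound-supplemented medium. Cells fixed in chilled absolute methanol and immunostained for the marker. Images taken by fluorescence microscopy and staining intensity quantified. Triplicate experiments.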

[6] = molecular target: T1, MAP kinase p38 (Homo sapiens) (UniProt O15264+Q15759+Q16539+P53778); test: Induction of p38 MAPK phosphorylation at Thr180/Tyr182 residues in H2O2 treated human TIG3 cells pretreated with H2O2 for 2 hrs followed by compound addition by immuno fluorescence staining based analysis; how it was run: as §3
[7] = molecular target: T1, MAP kinase p38 (Homo sapiens); test: Induction of p38 MAPK phosphorylation at Thr180/Tyr182 residues in UV-irradiated human TIG3 cells using 50 mJ/cm2 of UV radiations followed by compound addition by immuno fluorescence staining based analysis; how it was run: as §3
TIG-3 [8] = test: Cytoprotective activity against cisplatin-induced stress in human TIG3 cells assessed as increase in cell survival pretreated with cisplatin for 24 hrs followed by compound addition measured after 2 days by crystal violet staining based assay; assay type: functional
TIG-3 [9] = test: Decrease in Nrf2 expression level in human TIG3 cells at 0.3 to 3 uM by immunoblot analysis; assay type: ADME, cell-based; settings: tig-3, 3 µM; how it was run: as §1
TIG-3 [10] = test: Cytotoxicity against human TIG3 cells assessed as inhibition of colony formation by crystal violet staining based assay; assay type: cell-based
How it was run: (§4)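 500 cells/well seeded, cultured about 2 weeks with medium (control or compound-supplemented) renewed every fourth day; colonies fixed, stained, counted; triplicates, Student's t test.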

TIG-3 [11] = test: Cytoprotective activity against H2O2-induced oxidative stress in human TIG3 cells assessed as decrease in 53BP1 level at 0.6 uM pretreated with H2O2 for 2 hrs followed by compound addition by immuno fluorescence staining based analysis; assay type: functional, cell-based; how it was run: as §3
TIG-3 [12] = test: Cytoprotective activity against H2O2-induced oxidative stress in human TIG3 cells assessed as decrease in gammaH2AX level at 0.6 uM pretreated with H2O2 for 2 hrs followed by compound addition by immuno fluorescence staining based analysis; assay type: functional, cell-based; how it was run: as §3
TIG-3 [13] = test: Cytoprotective activity against UV irradiation-induced stress in human TIG3 cells assessed as increase in cell survival at 3 uM irradiated with 50 mJ/cm2 of UV radiations followed by compound addition measured after 72 hrs by crystal violet staining based assay; assay type: functional
TIG-3 [14] = test: Effect on p53 expression level in human TIG3 cells at 0.3 to 3 uM by immunoblot analysis; assay type: cell-based; settings: tig-3, 3 µM; how it was run: as §1
TIG-3 [15] = test: Cytoprotective activity against H2O2-induced oxidative stress in human TIG3 cells assessed as increase in Bcl2 level at 0.6 uM pretreated with H2O2 for 2 hrs followed by compound addition by immunoblot analysis; assay type: functional, cell-based; how it was run: as §2
TIG-3 [16] = test: Cytoprotective activity against etoposide-induced stress in human TIG3 cells assessed as increase in cell survival pretreated with etoposide for 24 hrs followed by compound addition measured after 2 days by crystal violet staining based assay; assay type: functional
TIG-3 [17] = test: Cytoprotective activity against H2O2-induced oxidative stress in human TIG3 cells assessed as decrease in CARF level pretreated with H2O2 for 2 hrs followed by compound addition by immuno fluorescence staining based assay; assay type: functional, cell-based
TIG-3 [18] = test: Cytoprotective activity against H2O2-induced oxidative stress in human TIG3 cells assessed as increase in cell survival at 3 uM pretreated with H2O2 for 2 hrs followed by compound addition measured after 72 hrs by crystal violet staining based assay; assay type: functional
TIG-3 [19] = test: Induction of oxidative stress in human TIG3 cells assessed as increase in CARF expression level at 0.6 uM by immunoblot analysis; assay type: cell-based; settings: tig-3, 0.6 µM; how it was run: as §1
TIG-3 [20] = test: Cytotoxicity against human TIG3 cells assessed as induction of morphological changes at 0.3 to 1.5 uM after 48 hrs by phase contrast microscopy; assay type: cell-based; settings: tig-3, 48 h
How it was run: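 Phase-contrast microscopy of morphology of control and treated normal human TIG-3 fibroblasts.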

WI-38 [21] = test: Cytotoxicity against human WI38 cells assessed as inhibition of colony formation by crystal violet staining based assay; assay type: cell-based; how it was run: as §4
TIG-3 [22] = test: Effect on p21 WAF1 expression level in human TIG3 cells at 0.3 to 3 uM by immunoblot analysis; assay type: ADME, cell-based; settings: tig-3, 3 µM; how it was run: as §1
TIG-3 [23] = test: Decrease in keap1 expression level in human TIG3 cells at 0.3 to 3 uM by immunoblot analysis; assay type: ADME, cell-based; settings: tig-3, 3 µM; how it was run: as §1
TIG-3 [24] = test: Induction of oxidative stress against human TIG3 cells assessed as increase in CARF mRNA levels by RT-PCR analysis; assay type: cell-based
How it was run: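 Total RNA from treated TIG-3 cells; cDNA from 2 μg RNA; PCR 95 °C 10 min, 30 cycles (95 °C 45 s, 58 °C 1 min, 72 °C 45 s), 72 °C 10 min; products on 0.8% agarose, band densitometry; three independent experiments.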

TIG-3 [25] = test: Cytotoxicity against human TIG3 cells assessed as induction of senescence at 70 to 72 population doubling at 0.5 uM; assay type: cell-based; settings: tig-3, 0.5 µM
Homo sapiens = species on record: Homo sapiens; test: Induction of AKT/p38/p44 MAPK-mediated survivin expression level in H2O2 treated human TIG3 cells at 0.6 uM pretreated with H2O2 for 2 hrs followed by compound addition by immunoblot analysis; how it was run: as §2
TIG-3 [26] = test: Cytoprotective activity against H2O2-induced oxidative stress in human TIG3 cells assessed as decrease in phosphorylated ATM level at 0.6 uM pretreated with H2O2 for 2 hrs followed by compound addition by immuno fluorescence staining based analysis; assay type: functional, cell-based; how it was run: as §3

With `CO[C@H]1CC(=O)[C@]2(C)[C@H]3CC[C@]4(C)[C@@H]([C@H](C)[C@H]5CC(C)=C(CO)C(=O)O5)CC[C@H]4[C@@H]3C[C@H]3O[C@]32[C@H]1O` the Activity (TIG-3 [1]) was “Non-Toxic”, the Activity (WI-38 [2]) was “Non-Toxic” and the Activity (TIG-3 [3]) was “Non-Toxic”. For the same compound, the Activity [4] was “Active”, the Activity [5] was “Active” and the Activity [6] was “Active”. The Activity [7] was “Active”, the Activity (TIG-3 [8]) was “Dose-dependent effect” and the Activity (TIG-3 [9]) was “Non-Toxic”. For the same compound, the Activity (TIG-3 [10]) was “Non-Toxic”, the Activity (TIG-3 [11]) was “Active” and the Activity (TIG-3 [12]) was “Active”. For the same compound, the Activity (TIG-3 [13]) was “Active”, the Activity (TIG-3 [14]) was “Non-Toxic” and the Activity (TIG-3 [15]) was “Active”. The Activity (TIG-3 [16]) was “Dose-dependent effect”, the Activity (TIG-3 [17]) was “Active” and the Activity (TIG-3 [18]) was “Active”. For the same compound, the Activity (TIG-3 [19]) was “Non-Toxic”, the Activity (TIG-3 [20]) was “Non-Toxic” and the Activity (WI-38 [21]) was “Non-Toxic”. The Activity (TIG-3 [22]) was “Non-Toxic”, the Activity (TIG-3 [23]) was “Non-Toxic” and the Activity (TIG-3 [24]) was “Non-Toxic”. The Activity (TIG-3 [25]) was “Non-Toxic”, the Activity (Homo sapiens) was “Active” and the Activity (TIG-3 [26]) was “Active”.
